This note sets out measurements from ChEMBL document CHEMBL4257512, “Synthesis and antiplasmodial activity of purine-based C-nucleoside analogues” (Medchemcomm, 2018).

What is called IC50 is the midpoint of a concentration-inhibition curve. In general, CC50 refers to the concentration at which the toxic effect on the cells reaches its halfway point.

Data set [1] deals with Plasmodium falciparum. Briefly: Growth inhibition of Plasmodium falciparum D6 infected in human erythrocytes assessed as reduction in [3H]-isoleucine incorporation pretreated for 24 hrs followed by [3H]-isoleucine addition and measured after 18 hrs by liquid scintillation counting method. The data set is classed as functional, organism-based.
Data set [2] relates to Plasmodium falciparum. The experiment in a line: Growth inhibition of Plasmodium falciparum ITG2 infected in human erythrocytes assessed as reduction in [3H]-isoleucine incorporation pretreated for 24 hrs followed by [3H]-isoleucine addition and measured after 18 hrs by liquid scintillation counting method. The data set is classed as functional, organism-based.
Data set [3] has as its system Plasmodium falciparum. Briefly: Antiplasmodial activity against chloroquine-sensitive Plasmodium falciparum 3D7 asynchronous cultures infected in human erythrocytes measured after 72 hrs by SYBR Green1 dye based fluorescence assay. The data set is classed as functional, organism-based. Particulars: 3D7, 72 h. The method, boiled down:
(§1)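 Parasites kept in human erythrocytes at 5% hematocrit in RPMI-1640 (HEPES) with 0.5% AlbuMaxII, 0.2% glucose, 0.2% bicarbonate, 15 µM hypoxanthine, 37 °C, CO₂. Two-fold serial dilutions spanning 5 µM to 78 nM were applied to asynchronous cultures at 0.8-1% parasitaemia, 1% haematocrit, for 72 h. SYBR Green I lysis buffer was added for 2 h, with fluorescence read at Ex 485/Em 535 nm. IC50 was derived from DNA signal against drug-free controls.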

The nature of data set [4]: Selectivity index, ratio of CC50 for African green monkey Vero cells to IC50 for chloroquine-resistant Plasmodium falciparum K1 asynchronous cultures infected in human erythrocytes. The data set is classed as toxicity, cell-based. Particulars: read-out: Ratio CC50/IC50.
Data set [5] is described as follows: Selectivity index, ratio of CC50 for African green monkey Vero cells to IC50 for chloroquine-sensitive Plasmodium falciparum 3D7 asynchronous cultures infected in human erythrocytes. As to conditions: read-out: Ratio CC50/IC50. Format: toxicity, cell-based.
Data set [6] has as its system Plasmodium falciparum. The experiment in a line: Antiplasmodial activity against chloroquine-resistant Plasmodium falciparum K1 asynchronous cultures infected in human erythrocytes measured after 72 hrs by SYBR Green1 dye based fluorescence assay. Format: functional, organism-based. Particulars: K1, 72 h. The method, boiled down: as §1
Data set [7] is described as follows: Resistance index, ratio of IC50 for chloroquine-resistant Plasmodium falciparum K1 asynchronous cultures infected in human erythrocytes to IC50 for chloroquine-sensitive Plasmodium falciparum 3D7 asynchronous cultures infected in human erythrocytes. The data set is classed as functional.
Data set [8] is described as follows: Cytotoxicity against African green monkey Vero cells after 3 days by resazurin dye based fluorescence assay. Format: cell-based. Particulars: chlorocebus sabaeus. The method, boiled down: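 VERO kidney cells kept in MEM with 15% FBS, 5% CO₂, 37 °C. Cells exposed to serial compound dilutions for three days. Then 10% resazurin added as viability marker. Fluorescence read at Ex 530 ± 25 nm / Em 590 ± 25 nm. Median cytotoxic concentration (CC₅₀) calculated from readings.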

For the compound `CN(C/C=C/CN)C[C@H]1O[C@@H](n2cnc3c(N)ncnc32)[C@H](O)[C@@H]1O`, the IC50 in the data set with Plasmodium falciparum [1] and in the data set with Plasmodium falciparum [2] was 2000 to 3000 nM in each case.
Consider `CC1(C)O[C@H]2O[C@H]([C@@H](CCO)n3cnc4c(NCc5ccccc5)ncnc43)[C@H](OCc3ccccc3)[C@H]2O1`, for which the IC50 was 4.11 µM in the data set with Plasmodium falciparum [3] and 4.99 µM in the data set with Plasmodium falciparum [6]. The selectivity ratio in data set [4] was found to be 15; in data set [5] it was 18.2. Moreover, in data set [7], the “Ratio IC50” value is 1.21. Besides, in data set [8], it took 74.9 µM to reach half-maximal cytotoxicity (CC50 at 72 h).
Turning to `CCOC(=O)C[C@H]([C@H]1O[C@@H]2OC(C)(C)O[C@@H]2[C@H]1Oc1ccccc1[N+](=O)[O-])n1cnc2c(N)ncnc21`, the results for the IC50 with Plasmodium falciparum [3] and in the data set with Plasmodium falciparum [6] were 4.24 µM and 4.25 µM, respectively. For the same compound, the selectivity ratio is 28 in data set [4] and 28.1 in data set [5]. Moreover, the “Ratio IC50” value in data set [7] is listed as 1. The compound further came in with a CC50 at 72 h in data set [8] of 119 µM.
As to `CC1(C)O[C@H]2O[C@H]([C@H](CCO)n3cnc4c(N)ncnc43)[C@H](Oc3ccccc3[N+](=O)[O-])[C@H]2O1`, the concentration for half-maximal inhibition (IC50) with Plasmodium falciparum [3] stood at 3.62 µM; in the data set on Plasmodium falciparum [6] it was 4.7 µM. The selectivity ratio in data set [4] came to 33.3; in data set [5] it was 37.1. For the same compound, in data set [7], the “Ratio IC50” value came to 1.11. Besides, it took 148 µM to reach half-maximal cytotoxicity in data set [8] (CC50 at 72 h).
In the case of `CCOC(=O)CCn1cnc2c(N)ncnc21`, in the data set with Plasmodium falciparum [3], the IC50 is greater than 5 µM.
On to `CCCCCCCCCCCCNc1ncnc2c1ncn2[C@@H](CC(=O)OCC)[C@H]1O[C@@H]2OC(C)(C)O[C@@H]2[C@H]1OCc1ccccc1`, for which the IC50 in the data set with Plasmodium falciparum [3] is 0.88 µM; with Plasmodium falciparum [6], 1.13 µM. The selectivity ratio in data set [4] stood at 72.1; in data set [5], 92.6. Also, in data set [7], the “Ratio IC50” value is on record as 1.28. It took 81.5 µM to reach half-maximal cytotoxicity in data set [8] (CC50 at 72 h).
For `CCOC(=O)C[C@H]([C@H]1O[C@@H]2OC(C)(C)O[C@@H]2[C@H]1OCc1ccccc1)n1cnc2c(NCc3ccccc3)ncnc21`, the values for the IC50 with Plasmodium falciparum [3] and in the data set on Plasmodium falciparum [6] were 3.6 µM and 2.27 µM, respectively. For the same compound, the selectivity ratio in data set [4] was 23.5; in data set [5], 14.8. For the same compound, the “Ratio IC50” value in data set [7] is reported as 0.63. This compound displayed a CC50 at 72 h in data set [8] of 53.3 µM.
Take `CC(O)c1ccc(-n2cnc3c(N)ncnc32)cc1` (stereo not given): the IC50 with Plasmodium falciparum [3] is greater than 5 µM.
Regarding `CCCCCCCCCCCCNc1ncnc2c1ncn2[C@H](CC(=O)OCC)[C@H]1O[C@@H]2OC(C)(C)O[C@@H]2[C@H]1OCc1ccccc1`, the IC50 was 1.01 µM in the data set on Plasmodium falciparum [3] and 2.57 µM with Plasmodium falciparum [6]. The values for the selectivity ratio in data set [4] and in data set [5] were 17.5 and 44.5, respectively. Further, in data set [7], the “Ratio IC50” value came to 2.54. In addition, in data set [8], half-maximal cytotoxicity (CC50 at 72 h) was put at 45 µM.
For `COC(=O)C[C@@H]([C@H]1O[C@@H]2OC(C)(C)O[C@@H]2[C@H]1OCc1ccccc1)n1cnc2c(N)ncnc21`, the results for the IC50 with Plasmodium falciparum [3] and with Plasmodium falciparum [6] were 4.44 µM and 4.79 µM, respectively. Moreover, the selectivity ratio in data set [4] was determined as 14.3; in data set [5] it was 15.4. Further, in data set [7], the “Ratio IC50” value is reported as 1.07. Moreover, the CC50 at 72 h in data set [8] came out at 68.4 µM.
In the data set with Plasmodium falciparum [3], `CC(=O)c1ccc(-n2cnc3c(N)ncnc32)cc1` had an IC50 greater than 5 µM.
Take `CCOC(=O)C[C@@H]([C@H]1O[C@@H]2OC(C)(C)O[C@@H]2[C@H]1Oc1ccccc1N)n1cnc2c(N)ncnc21`: the IC50 in the data set with Plasmodium falciparum [3] is 4.47 µM; with Plasmodium falciparum [6], greater than 5 µM. Besides, the selectivity ratio was less than 17.9 in data set [4] and 20.1 in data set [5]. Moreover, the “Ratio IC50” value in data set [7] was greater than 1.11. In data set [8], this compound displayed a CC50 at 72 h of 89.7 µM.
On to `CC1(C)O[C@H]2O[C@H]([C@H](CCO)n3cnc4c(N)ncnc43)[C@H](OCc3ccccc3)[C@H]2O1`, for which the IC50 was 4.31 µM in the data set on Plasmodium falciparum [3] and 4.99 µM in the data set on Plasmodium falciparum [6]. Also, the selectivity ratio in data set [4] turned out to be 19.5; in data set [5] it was 22.5. The “Ratio IC50” value in data set [7] amounted to 1.15. In data set [8], this compound yielded a CC50 at 72 h of 97.1 µM.
For the compound `CC1(C)O[C@H]2O[C@H]([C@H](CCO)n3cnc4c(N)ncnc43)[C@@H](OCc3ccccc3)[C@H]2O1`, the half-maximal inhibitory concentration (IC50) came to 4.52 µM with Plasmodium falciparum [3] and 4.09 µM in the data set with Plasmodium falciparum [6]. In addition, the selectivity ratio in data set [4] came to 31.5; in data set [5], 40.9. Further, in data set [7], the “Ratio IC50” value is 1.29. In addition, the 50% cytotoxic concentration (CC50) at 72 h in data set [8] stood at 148 µM.
For the compound `CCOC(=O)C[C@@H]([C@H]1O[C@@H]2OC(C)(C)O[C@@H]2[C@H]1OCc1ccccc1)n1cnc2c(NCc3ccccc3)ncnc21`, the figures for the IC50 with Plasmodium falciparum [3] and in the data set with Plasmodium falciparum [6] were 1.61 µM and 1.14 µM, respectively. Moreover, the figures for the selectivity ratio in data set [4] and in data set [5] were 50.4 and 35.7, respectively. The “Ratio IC50” value in data set [7] amounted to 0.7. The CC50 at 72 h in data set [8] was 57.5 µM.
Take `CC1(C)O[C@H]2O[C@H]([C@@H](CCO)n3cnc4c(N)ncnc43)[C@H](Oc3ccccc3[N+](=O)[O-])[C@H]2O1`: the IC50 with Plasmodium falciparum [3] is 3.13 µM; in the data set with Plasmodium falciparum [6], 2.37 µM. The values for the selectivity ratio in data set [4] and in data set [5] were 12.7 and 11.5, respectively. The “Ratio IC50” value in data set [7] is recorded as 0.9. The compound further gave a CC50 at 72 h in data set [8] of 51.8 µM.
As for `CC1(C)O[C@H]2O[C@H]([C@H](CC(=O)O)n3cnc4c(N)ncnc43)[C@H](Oc3ccccc3N)[C@H]2O1`, the values for the IC50 in the data set on Plasmodium falciparum [3] and with Plasmodium falciparum [6] were 4.82 µM and 3.72 µM, respectively. For the same compound, the figures for the selectivity ratio in data set [4] and in data set [5] were 18 and 13.9, respectively. Also, the CC50 at 72 h in data set [8] is 67.1 µM.
For the compound `CC1(C)O[C@H]2O[C@H]([C@H](CCO)n3cnc4c(NCc5ccccc5)ncnc43)[C@H](OCc3ccccc3)[C@H]2O1`, the IC50 in the data set with Plasmodium falciparum [3] stood at 3.99 µM; in the data set on Plasmodium falciparum [6], 4.44 µM. In addition, the results for the selectivity ratio in data set [4] and in data set [5] were 25.8 and 19.6, respectively. Besides, the “Ratio IC50” value in data set [7] was 0.75. The compound further registered a half-maximal cytotoxic concentration (CC50) at 72 h in data set [8] of 61.2 µM.
With `COC(=O)C[C@H]([C@H]1O[C@@H]2OC(C)(C)O[C@@H]2[C@H]1OCc1ccccc1)n1cnc2c(N)ncnc21`, the figures for the IC50 in the data set with Plasmodium falciparum [3] and in the data set on Plasmodium falciparum [6] were 4.12 µM and 4.09 µM, respectively. Moreover, the selectivity ratio in data set [4] worked out at 21.1; in data set [5], 20.9. Besides, the “Ratio IC50” value in data set [7] worked out at 0.99. The compound also came in with a CC50 at 72 h in data set [8] of 86.3 µM.
In the case of `CCOC(=O)C[C@@H]([C@H]1O[C@@H]2OC(C)(C)O[C@@H]2[C@H]1Oc1ccccc1[N+](=O)[O-])n1cnc2c(N)ncnc21`, the IC50 was 3.56 µM in the data set on Plasmodium falciparum [3] and 4.93 µM with Plasmodium falciparum [6]. Further, the selectivity ratio in data set [4] was determined as 19.5; in data set [5] it was 27.1. Also, the “Ratio IC50” value in data set [7] was determined as 1.38. Moreover, the CC50 at 72 h in data set [8] was 96.3 µM.
